PMI activator: activators of human PMI, primary screen, biochemical, fluorescence intensity, near-Km mannose 6-phosphate; Mannose-6-phosphate isomerase (Homo sapiens), P34949; activation factor at 20 µM; 190,000 tested, 0.005% active; purified human PMI, coupled resazurin fluorescence, 20 min; hits give high values; 1 = vehicle control, 0 substrate-free wells;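 active means activation factor of 2 or more at 20 µM, relative to plate controls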
Rad51 HR inh: human RAD51 strand exchange inhibitors, primary screen, biochemical, fluorescence; DNA repair protein RAD51 homolog 1 (Homo sapiens), Q06609; hRad51 DNA strand exchange, fluorescence dequenching; inhibition, % at 10 µM; 200,000 tested, 0.085% active;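 active means inhibition above 40% at the single screening dose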
Target sequence (Q06609 whole entry, looked up): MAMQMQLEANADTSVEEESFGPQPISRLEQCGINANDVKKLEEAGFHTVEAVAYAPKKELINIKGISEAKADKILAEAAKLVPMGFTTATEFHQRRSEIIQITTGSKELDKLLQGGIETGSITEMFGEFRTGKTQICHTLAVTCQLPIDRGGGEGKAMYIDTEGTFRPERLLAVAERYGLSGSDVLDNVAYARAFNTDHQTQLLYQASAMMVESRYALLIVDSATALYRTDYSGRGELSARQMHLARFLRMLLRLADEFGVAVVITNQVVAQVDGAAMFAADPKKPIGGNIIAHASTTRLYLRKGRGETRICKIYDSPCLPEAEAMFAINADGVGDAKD
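System: hRad51 filaments on single-stranded DNA; reagent: Fluorescein- and BHQ1-tagged 47-mer duplex; compound dosing: one concentration, 10 µM final; timing: filaments 15 min 37 °C, then compound 30 min; measured by: fluorescein emission 520 nm, excitation 485 nm; benchmarks: per-plate controls and blanks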
PMI act satM6P: human PMI activators, high substrate, primary screen, biochemical, fluorescence intensity, near-saturating mannose 6-phosphate. activation factor at 20 µM. AID 1216, 2008. 190,000 tested, 0.34% active. coupled PMI enzyme assay, resazurin fluorescence, 20 min; hits give high values; 1 = untreated enzyme, 0 = substrate-free blank. Mannose-6-phosphate isomerase (Homo sapiens), P34949;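 active means activation factor of 2 or more at 20 µM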
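Material: human phosphomannose isomerase with PGI, G6PDH, diaphorase coupling enzymes. Quantity: 15 ng/mL PMI. Medium: HEPES pH 7.4 buffer with MgCl2 and Tween-20. Reagent: Near-saturating mannose-6-phosphate, 1.0 mM. Compound: 20 µM single dose. Times: enzyme reaction with compound 20 min at room temperature. Detection: resorufin fluorescence at Ex 544/Em 590 nm.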
m-calpain inh: inhibitors of pig calpain II, primary screen, biochemical, fluorogenic peptide substrate, 1536-well. inhibition, % at 16 µM. 220,000 tested, 0.37% active. purified calpain II, 30 min;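 active means inhibition above about 50%, limit read from the data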
WT yeast gro inh: growth inhibition of WT strain, primary screen, mitochondrial fusion inhibitor project, WT and mutant strains, chemical genetic; inhibition, % at 10 µM; 190,000 tested, 2.1% active; mitochondrial fusion phenotypic screen; in the data active means inhibition above about 58%; tested in S. cerevisiae
L major viab: Leishmania major promastigote growth inhibition, primary screen. Leishmania major promastigotes, resazurin fluorescence viability. inhibition, % at 10 µM. 200,000 tested, 9% active. AID 1063, 2008; in the data active means inhibition above about 50%;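 further: promastigotes grown with compound for 44 hours at 28 °C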
Large screens that a line does not name were inactive. Sampled rows, rich in hits. Any-hit rate of the full collection: about 9.8%.

CCNc1c2c(nc3ccccc13)CC(C)(C)CC2=O	L major viab 57.6
C/C(=N\O)c1ccc2c3c([nH]c2c1)CCCC3	WT yeast gro inh 74 (no result: m-calpain inh)
O=C(NN=C1c2ccccc2-c2ccccc21)c1cccc(Br)c1	L major viab 89
FC(F)(F)c1cc(Sc2ccccc2)nc(-c2ccccn2)n1	WT yeast gro inh 65
O=C(NC(=S)Nc1ccc(CN2CCCCC2)cc1)c1cccc(OCc2ccccc2)c1	WT yeast gro inh 72, L major viab 84 (no result: Rad51 HR inh)
CC1=C(C(=O)OCc2ccccc2)C(/C=C/c2ccccc2)NC(=S)N1 (centres undefined)	WT yeast gro inh 69
O=S(=O)(Cc1ccc(Cl)cc1)N1CCN(Cc2ccc3c(c2)OCO3)CC1	none (no result: PMI activator, PMI act satM6P, WT yeast gro inh, L major viab)
COc1ccccc1NS(=O)(=O)c1cccc(C(=O)N/N=C/c2ccc(C)o2)c1	none (no result: Rad51 HR inh)
COc1ccc(CNC(=O)C(NC(C)=O)C(=O)Nc2ccc(C(C)C)cc2)cc1 (centres undefined)	none
CCCOC(=O)c1ccc(NC(=O)C(=O)NCC2CCCO2)cc1 (centres undefined)	L major viab 55
COc1ccc(Nc2c(-c3ccc(C)cc3)nc3cnccn23)cc1	m-calpain inh 75
CCOC(=O)c1sc2nc(CSc3ccccc3)nc(N3CCCN(C)CC3)c2c1C	WT yeast gro inh 93, L major viab 100
COc1cc(/C=C/c2ccc(O)cc2)cc(OC)c1	WT yeast gro inh 58 (no result: L major viab)
CN(C)CCCN(C(=O)CCc1ccccc1)c1nc2ccc(Cl)cc2s1	L major viab 87
COCCn1c(C)cc(C(=O)CSc2nc3nc(C)cc(C)n3n2)c1C	L major viab 62
Cc1cc(O)c(/C=N/Nc2ccccc2)c(=O)o1	PMI act satM6P 2, L major viab 75.7
CCCOc1ccccc1N/C(N)=N/c1nc(C)cc(C)n1	L major viab 90
CCCS(=O)(=O)N1CCN=C1SCc1cccnc1	none
COc1ccc(N(C(=O)Cn2nnc(-c3ccc(Cl)cc3)n2)C(C(=O)NCC2CCCO2)c2ccc(C)cc2)cc1 (centres undefined)	none
CC(C)(C)OC(=O)N1CCCN(C(=O)Nc2ccc(C(F)(F)F)cc2)CC1	none (no result: PMI activator, PMI act satM6P, WT yeast gro inh, L major viab)
CCOC(=O)c1ccc(NC(=S)N(CCCN2CCCC2)Cc2cccs2)cc1	L major viab 82
O=C1C(Cl)=C(NCCN2CCCCC2)C(=O)c2ccccc21	L major viab 99
O=c1c(Cl)c(Cl)cnn1Cc1nnc(-c2ccccc2Br)o1	L major viab 99
COc1cccc(NC(=O)N2CCN(c3nnnn3-c3ccccc3)CC2)c1	none
C=CCN=C(NC#N)SC	none (no result: PMI activator, PMI act satM6P, WT yeast gro inh, L major viab)
COc1ccc(OC)c(NC(=S)N2CCN(Cc3ccccc3)CC2)c1	none
Cc1ccc(C(=O)N/N=C/c2ccc([N+](=O)[O-])s2)cc1	L major viab 99
CC(=O)Nc1cccc(OCc2ccc(F)cc2)c1	none
Cc1cc(C)n(CC(=O)N/N=C/c2ccc([N+](=O)[O-])s2)n1	L major viab 99
CN(C)CCNC(=O)Nc1ccc(F)cc1F	none
Oc1ccccc1/C=N/Nc1ccccc1	PMI act satM6P 2.3, WT yeast gro inh 79.4 (no result: Rad51 HR inh)
Cc1ccc(C2Nc3ccc4ccccc4c3C3=C2C(=O)CC(C)(C)C3)o1 (centres undefined)	none
Cc1cc(C)c(Nc2ncnc(N)n2)c(C)c1	none (no result: PMI activator, PMI act satM6P, WT yeast gro inh, L major viab)
CCOC(=O)CN(C)C(=O)CCc1nnc(-c2ccsc2)o1	WT yeast gro inh 59
Cc1ccc(C)c2c1sc(=NC(=O)CN1C(=O)CCC1=O)n2C	L major viab 90.5
CCOc1cc(-c2nc(-c3ccccc3)c(-c3cc([N+](=O)[O-])ccc3C)[nH]2)ccc1O	none
